# According to article PMC8040281 (EClinicalMedicine, 2021):
# Entries after “also recorded” stand apart in the source; their conditions may differ. Like-named read-outs stand apart in the source and are kept apart here.
# Key:
# [1] = system: NSCLC cell lines harboring KRAS mutations; conditions: nonclinical studies; ref [15]; cited from earlier work
# [2] = format: in vivo, human
# [3] = First-in-human dose escalation: DLTs and MTD/RP2D; format: in vivo
# How it was run: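 Oral test compound once daily, starting at 60 mg/m2 (0.1 of preclinical non-severely toxic dose). Accelerated titration used 100% increments until ≥Grade 2 toxicity (alopecia excepted), then 3+3 with 25–50% steps. BSA-based dosing (actual dose −20 to +15% of calculated) later switched to flat doses to nearest 50 mg. Taxanes given IV. Toxicity graded by investigator per CTCAE v4.03.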
# [4] = system: metastatic or advanced solid malignant tumors; assay: Anti-tumor activity, RECIST 1.1, investigator assessed; format: in vivo, human
# How it was run: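 Investigator-assessed RECIST 1.1 response in patients with measurable disease. Oral test compound given once daily continuously, alone or ~2 h before IV paclitaxel at label or institutional dose and schedule. Time to progression is given as a median in weeks by tumor type and KRAS status.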
# [5] = 12-lead ECG and 24-hour Holter monitoring; format: in vivo, human; conditions: ECG and Holter monitoring around first dose
# How it was run: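 Oral test compound given once daily, first two doses 3–7 days apart. 12-lead ECGs were part of safety assessments. 24-hour digital Holter monitoring was run around the first dose to detect QTc changes.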
# clinical = conditions: human, in vivo, po
# [6] = TEAE, all dose levels, label TVB-2640 = monotherapy
# [7] = across all dose levels, label TVB-2640 = monotherapy
molecule,measurement,setting,value
TVB-3166,sensitivity of KRAS^MUT versus KRAS^WT NSCLC cell lines to killing,[1],more sensitive to killing with FASN inhibition than KRAS wild-type (KRAS^WT) lines
Cc1nnc(-c2cc(C(=O)N3CCC(c4ccc(C#N)cc4)CC3)c(C)cc2C2CCC2)[nH]1 [TVB-2640],Any TEAE,"[2]; Any Grade, N = 76 monotherapy, N = 55 + paclitaxel",75 (98.7) n (%)
same,Blood and lymphatic system disorders,"[2]; TEAE, Any Grade",11 (14•5) n (%)
same,Eye disorders,"[2]; TEAE, Any Grade",38 (50.0) n (%)
same,Gastrointestinal disorders,"[2]; TEAE, Any Grade",52 (68.4) n (%)
same,Infections and infestations,"[2]; TEAE, Any Grade",36 (47.4) n (%)
same,Investigations,"[2]; TEAE, Any Grade",22 (28•9) n (%)
same,Metabolism and nutrition system disorders,"[2]; TEAE, Any Grade",31 (40•8) n (%)
same,Musculoskeletal and connective tissue disorders,"[2]; TEAE, Any Grade",20 (26•3) n (%)
same,Nervous system disorders,"[2]; TEAE, Any Grade",27 (35•5) n (%)
same,"Respiratory, thoracic, and mediastinal disorders","[2]; TEAE, Any Grade",34 (44•7) n (%)
same,Skin and subcutaneous tissue disorders,"[2]; TEAE, Any Grade",63 (82.9) n (%)
same,"PPE syndrome, incidence",[2]; [6],46%
same,"alopecia, incidence",[2]; [6],61%
same,"fatigue, incidence",[2]; [6],37%
same,"decreased appetite, incidence","[2]; TEAE, monotherapy",26%
same,"dry eye, incidence","[2]; TEAE, monotherapy",17%
same,"dry skin, incidence","[2]; TEAE, monotherapy",22%
same,"lacrimation increased, incidence","[2]; TEAE, monotherapy",13%
same,"rash, incidence","[2]; TEAE, monotherapy",11%
same,"skin exfoliation, incidence","[2]; TEAE, monotherapy",12%
same,Blood and lymphatic system disorders,"[2]; TEAE, ≥Grade 3",3 (3•9) n (%)
same,Eye disorders,"[2]; TEAE, ≥Grade 3",3 (3.9) n (%)
same,Gastrointestinal disorders,"[2]; TEAE, ≥Grade 3",3 (3.9) n (%)
same,Infections and infestations,"[2]; TEAE, ≥Grade 3",5 (6.6) n (%)
same,Investigations,"[2]; TEAE, ≥Grade 3",6 (7•9) n (%)
same,Metabolism and nutrition system disorders,"[2]; TEAE, ≥Grade 3",5 (6•6) n (%)
same,Musculoskeletal and connective tissue disorders,"[2]; TEAE, ≥Grade 3",3 (3•9) n (%)
same,Nervous system disorders,"[2]; TEAE, ≥Grade 3",1 (1•3) n (%)
same,"Respiratory, thoracic, and mediastinal disorders","[2]; TEAE, ≥Grade 3",2 (2•6) n (%)
same,Skin and subcutaneous tissue disorders,"[2]; TEAE, ≥Grade 3",8 (10.5) n (%)
same,"adverse events resulting in dose reduction, patients",[2]; [7],28%
same,"adverse events resulting in treatment discontinuation, patients",[2]; [7],22%
same,>Grade 2 skin or eye toxicities at the MTD,"[2]; human, in vivo",no >Grade 2 skin or eye toxicities were observed
same,patients with serious pneumonitis,[2]; label TVB-2640 = monotherapy,not observed
same,Any ≥Grade 3 TEAE,"[2]; ≥Grade 3, N = 76 monotherapy, N = 55 + paclitaxel",44 (57.9) n (%)
same,DLT: PPE syndrome,"[3]; Grade 3 with paclitaxel, label TVB-2640 = monotherapy",3 n
same,"DLTs, total number","[3]; all dose levels, label TVB-2640 = monotherapy",6
same,nature of DLTs,[3]; in vivo,reversible skin and ocular effects
same,DLTs at 200 mg flat dose,[3]; label TVB-2640 = monotherapy (N = 6),no DLTs observed
same,DLT: Grade 3 corneal edema,[3]; monotherapy,1 n
same,DLT: iritis,[3]; monotherapy,1 n
same,DLT: keratitis,[3]; monotherapy,1 n
same,patients with DLTs at 250 mg flat dose,"[3]; monotherapy, bilateral eye keratitis and PPE syndrome",2 of 6
same,flat dose equivalent of the MTD/RP2D,"[3]; monotherapy, depending on body surface area",150 to 200 mg
same,PR rate (confirmed) / best response of CR or PR,"[4]; 6/53 evaluable patients with paclitaxel, label TVB-2640 = monotherapy",no patient treated with monotherapy had a complete or partial response; also recorded: No patient had a best response of complete response (CR) or partial response (PR)
same,"time to progression (TTP), NSCLC KRAS^WT disease","[4]; median, N = 6 monotherapy, label TVB-2640 = monotherapy",5 weeks
same,"time to progression (TTP), NSCLC KRAS^MUT disease","[4]; median, N = 11 monotherapy, label TVB-2640 = monotherapy",22 weeks
same,patients who experienced SD,"[4]; monotherapy, 29/69 evaluable patients",42%
same,QTc prolonging effect,[5],no clinically relevant QTc prolonging effect; also recorded: no significant gastrointestinal or serum chemistry toxicities or evidence of QTc prolongation; also recorded: no evidence of QTc prolongation
same,Tmax,clinical,~4 h
same,half-life,clinical,10 to 13 h
